Laboratory results taken from paper PMC6736600 (Cell chemical biology, 2019).
Like-named read-outs stand apart in the source and are kept apart here.

Key:
N119^3.35A CXCR4 = N119^3.35A CXCR4 (Homo sapiens, UniProt P61073, N119A); format: cell-based; details: for signal as % maximum of the WT signaling levels: N119^3.35A CAM, basal CAM activity roughly 47% of maximum WT response to CXCL12; for functional classification on the N119^3.35A CAM: dose-response without CXCL12, classification at 1 μM by one-way ANOVA vs DMSO
HIV-1 = details: read-out: HIV-1 IC50, cited from earlier work
N119^3.35A/S CXCR4 CAMs = details: ref Zhang et al., 2002; cited from earlier work
human CXCR4 = human CXCR4 (Homo sapiens, UniProt P61073); details: CXCL12 binding IC50, WT CXCR4, 125I-CXCL12, HEK-293 membranes; ± SD
HIV-1 IIIB = experiment: HIV-1 inhibition in TZM-bl reporter cells; format: cell-based; details: read-out: HIV-1 IC50, ± SD
Summary of the method: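 TZM-bl cells (HeLa-derived; CD4, CCR5, CXCR4; LTR-driven β-galactosidase and luciferase reporters), 5 × 10³ per well, grown 1–2 days at 37°C, 5% CO2. Serially diluted test compound applied 30 min before infection with HIV-1 IIIB at MOI of one. Reporter activity read per well; IC50 from ≥ three independent experiments, standard deviation given.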

[1] = Cytotoxicity, methylene blue, 72 hours; format: cell-based; details: human, CEM cells (acute lymphoblastic lymphoma)
[2] = Cytotoxicity, methylene blue, 72 hours; format: cell-based; details: human, TZM-bl cells
N119^3.35S CXCR4 CAM = details: ref Mona et al., 2016; cited from earlier work

Sequence of N119^3.35A CXCR4 (P61073 whole entry N119A): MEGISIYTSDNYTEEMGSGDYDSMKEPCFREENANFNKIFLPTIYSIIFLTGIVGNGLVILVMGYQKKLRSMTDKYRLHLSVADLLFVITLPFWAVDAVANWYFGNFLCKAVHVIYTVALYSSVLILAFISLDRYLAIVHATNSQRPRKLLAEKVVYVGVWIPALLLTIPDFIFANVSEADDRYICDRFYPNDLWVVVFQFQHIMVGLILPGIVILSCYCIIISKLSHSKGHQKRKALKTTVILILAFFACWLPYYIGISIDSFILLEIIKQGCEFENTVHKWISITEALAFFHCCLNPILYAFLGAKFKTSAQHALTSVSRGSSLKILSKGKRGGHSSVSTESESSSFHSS
Sequence of human CXCR4 (P61073 whole entry): as the sequence (P61073 whole entry N119A) above, with A119N counted along it

IC50 (human CXCR4) | IC50 (HIV-1 IIIB) | Compound | signal as % maximum of the WT signaling levels (N119^3.35A CXCR4) | functional classification on the N119^3.35A CAM (N119^3.35A CXCR4) | IC50 (HIV-1; ref Schols et al., 1997) | functional classification on N119^3.35A/S CAMs (N119^3.35A/S CXCR4 CAMs) | CC50 at 72 h [1] | CC50 at 72 h [2] | effect on N119^3.35A signaling levels vs DMSO (N119^3.35A CXCR4; 1 μM, p < 0.0001) | IC50 (HIV-1; ref Thoma et al., 2008) | functional classification on the N119^3.35S CAM (N119^3.35S CXCR4 CAM)
 |  | c1cc(CN2CCCNCCNCCCNCC2)ccc1CN1CCCNCCNCCCNCC1 [AMD3100] | ~ 83% | partial agonism | 4 to 10 nM | partial agonist |  |  |  |  | 
27.8 ± 1.9 nM | 4.2 ± 0.3 nM | Cl.c1nc2c(NCc3cn(CCCNCCCNC4CCCCC4)nn3)nc(N3CCNCC3)nc2[nH]1 [CX0298, N-Cyclohexyl-N’-(3-{4-[(2-piperazin-1-yl-9H-purin-6-ylamino)-methyl]-[1,2,3]triazol-1-yl}-propyl)-propane-1,3-diamine hydrochloride salt] |  | neutral antagonists |  |  | > 50000 nM | > 50000 nM |  |  | 
28 ± 2.7 nM | 2.4 ± 0.4 nM | Cl.c1nc2c(NCC3CCC(CNCCCNC4CCCCC4)CC3)nc(N3CCNCC3)nc2[nH]1 (stereo not shown) [Compound B7, N-Cyclohexyl-N’-{4-[(2-piperazin-1-yl-9H-purin-6-ylamino)-methyl]-cyclohexylmethyl}-propane-1,3-diamine hydrochloride salt] |  | neutral antagonists |  |  | > 50000 nM | > 50000 nM |  |  | 
 |  | CC1(C)CN2C(CSC(=NC3CCCCC3)NC3CCCCC3)=CSC2=N1 [IT1t, N,N’-dicyclohexylcarbamimidothioic acid (5,6-dihydro-6,6-dimethylimidazo[2,1-b]thiazol-3-yl)methyl ester] | ~ 25% | inverse agonism |  |  |  |  | significantly reduced signaling levels | 40 nM | inverse agonist
